According to ChEMBL document CHEMBL4311956, “A Qualified Success: Discovery of a New Series of ATAD2 Bromodomain Inhibitors with a Novel Binding Mode Using High-Throughput Screening and Hit Qualification” (J Med Chem, 2019):

How the values were obtained:
Homo sapiens [1] = organism: Homo sapiens; experiment: Selectivity ratio, ratio of inhibition of CECR2 (unknown origin) to Displacement of biotinylated H4 peptide from ATAD2B bromodomain (unknown origin) by TR-FRET assay
[2] = target: Chromatin remodeling regulator CECR2 (Homo sapiens, UniProt Q9BXF3); experiment: Inhibition of CECR2 (unknown origin) by TR-FRET assay
[3] = target: Bromodomain-containing protein 3 (Homo sapiens, UniProt Q15059, Y73A); experiment: Displacement of Alexa Fluor 647 labelled ligand from His6-tagged BRD3 BD2(1 to 435 residues)/BD1 Y73A mutant (unknown origin) after 30 mins by TR-FRET assay
Bromodomain-containing protein 3, sequence (Q15059 2-726 Y73A limits assumed): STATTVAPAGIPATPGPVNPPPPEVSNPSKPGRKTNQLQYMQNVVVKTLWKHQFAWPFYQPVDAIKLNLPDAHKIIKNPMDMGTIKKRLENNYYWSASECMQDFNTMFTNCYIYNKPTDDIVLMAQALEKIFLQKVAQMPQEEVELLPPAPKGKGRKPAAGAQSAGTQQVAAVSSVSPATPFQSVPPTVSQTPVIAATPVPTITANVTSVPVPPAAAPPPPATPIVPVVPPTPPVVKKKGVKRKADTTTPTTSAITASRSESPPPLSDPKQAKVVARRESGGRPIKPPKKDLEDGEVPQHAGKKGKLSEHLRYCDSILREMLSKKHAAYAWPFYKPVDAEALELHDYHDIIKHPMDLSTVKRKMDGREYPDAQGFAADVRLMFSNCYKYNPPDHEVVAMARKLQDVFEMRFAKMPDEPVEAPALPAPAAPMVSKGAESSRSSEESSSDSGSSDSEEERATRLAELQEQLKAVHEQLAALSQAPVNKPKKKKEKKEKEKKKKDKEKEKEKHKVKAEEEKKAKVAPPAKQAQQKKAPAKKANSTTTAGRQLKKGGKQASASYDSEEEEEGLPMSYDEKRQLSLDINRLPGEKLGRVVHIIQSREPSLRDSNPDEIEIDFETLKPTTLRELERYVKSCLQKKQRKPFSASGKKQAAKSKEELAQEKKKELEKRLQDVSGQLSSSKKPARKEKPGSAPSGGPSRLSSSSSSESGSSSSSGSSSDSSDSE
How it was run: (§1)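 BET selectivity by TR-FRET fluoroligand displacement. Uses tandem BET bromodomain constructs carrying a mutation in the non-assayed bromodomain.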

Homo sapiens [4] = organism: Homo sapiens; experiment: Selectivity ratio, ratio of inhibition of BRPF3 (unknown origin) to Displacement of biotinylated H4 peptide from ATAD2B bromodomain (unknown origin) by TR-FRET assay
Homo sapiens [5] = organism: Homo sapiens; experiment: Selectivity ratio, ratio of displacement of Alexa Fluor 647 labelled ligand from His6-tagged BRD4 BD2 (1 to 477 residues)/BD1 Y97A mutant (unknown origin) to displacement of SGRG-K(Ac)-GG-K(Ac)-GLG-K(Ac)-GGAKRHRKV-biotin) from His6/FLAG-tagged TEV fused ATAD2 bromodomain (981 to 1121 residues) expressed in Escherichia coli BL21(DE3) cells
[6] = target: Bromodomain testis-specific protein (Homo sapiens, UniProt Q58F21, Y66A); experiment: Displacement of Alexa Fluor 647 labelled ligand from His6/FLAG-tagged TEV fused BRDT BD2(1 to 397 residues)/[…] mutant (unknown origin) after 30 mins by TR-FRET assay; how it was run: as §1
[7] = target: ATPase family AAA domain-containing protein 2B (Homo sapiens, UniProt Q9ULI0); experiment: Displacement of biotinylated H4 peptide from ATAD2B bromodomain (unknown origin) by TR-FRET assay
[8] = target: Bromodomain-containing protein 2 (Homo sapiens, UniProt P25440, Y386A); experiment: Displacement of Alexa Fluor 647 labelled ligand from His6-tagged BRD2 BD1 (1 to 473 residues)/BD2 Y386A mutant (unknown origin) after 30 mins by TR-FRET assay; how it was run: as §1
Homo sapiens [9] = organism: Homo sapiens; experiment: Selectivity ratio, ratio of inhibition of CECR2 (unknown origin) to displacement of SGRG-K(Ac)-GG-K(Ac)-GLG-K(Ac)-GGAKRHRKV-biotin) from His6/FLAG-tagged TEV fused ATAD2 bromodomain (981 to 1121 residues) expressed in Escherichia coli BL21(DE3) cells
[10] = target: T1, ATPase family AAA domain-containing protein 2 (Homo sapiens, UniProt Q6PL18); experiment: Inhibition of ATAD2 bromodomain in human HUT78 chromatin lysate after 2 hrs by bromosphere competition binding assay
T1 sequence (Q6PL18 whole entry): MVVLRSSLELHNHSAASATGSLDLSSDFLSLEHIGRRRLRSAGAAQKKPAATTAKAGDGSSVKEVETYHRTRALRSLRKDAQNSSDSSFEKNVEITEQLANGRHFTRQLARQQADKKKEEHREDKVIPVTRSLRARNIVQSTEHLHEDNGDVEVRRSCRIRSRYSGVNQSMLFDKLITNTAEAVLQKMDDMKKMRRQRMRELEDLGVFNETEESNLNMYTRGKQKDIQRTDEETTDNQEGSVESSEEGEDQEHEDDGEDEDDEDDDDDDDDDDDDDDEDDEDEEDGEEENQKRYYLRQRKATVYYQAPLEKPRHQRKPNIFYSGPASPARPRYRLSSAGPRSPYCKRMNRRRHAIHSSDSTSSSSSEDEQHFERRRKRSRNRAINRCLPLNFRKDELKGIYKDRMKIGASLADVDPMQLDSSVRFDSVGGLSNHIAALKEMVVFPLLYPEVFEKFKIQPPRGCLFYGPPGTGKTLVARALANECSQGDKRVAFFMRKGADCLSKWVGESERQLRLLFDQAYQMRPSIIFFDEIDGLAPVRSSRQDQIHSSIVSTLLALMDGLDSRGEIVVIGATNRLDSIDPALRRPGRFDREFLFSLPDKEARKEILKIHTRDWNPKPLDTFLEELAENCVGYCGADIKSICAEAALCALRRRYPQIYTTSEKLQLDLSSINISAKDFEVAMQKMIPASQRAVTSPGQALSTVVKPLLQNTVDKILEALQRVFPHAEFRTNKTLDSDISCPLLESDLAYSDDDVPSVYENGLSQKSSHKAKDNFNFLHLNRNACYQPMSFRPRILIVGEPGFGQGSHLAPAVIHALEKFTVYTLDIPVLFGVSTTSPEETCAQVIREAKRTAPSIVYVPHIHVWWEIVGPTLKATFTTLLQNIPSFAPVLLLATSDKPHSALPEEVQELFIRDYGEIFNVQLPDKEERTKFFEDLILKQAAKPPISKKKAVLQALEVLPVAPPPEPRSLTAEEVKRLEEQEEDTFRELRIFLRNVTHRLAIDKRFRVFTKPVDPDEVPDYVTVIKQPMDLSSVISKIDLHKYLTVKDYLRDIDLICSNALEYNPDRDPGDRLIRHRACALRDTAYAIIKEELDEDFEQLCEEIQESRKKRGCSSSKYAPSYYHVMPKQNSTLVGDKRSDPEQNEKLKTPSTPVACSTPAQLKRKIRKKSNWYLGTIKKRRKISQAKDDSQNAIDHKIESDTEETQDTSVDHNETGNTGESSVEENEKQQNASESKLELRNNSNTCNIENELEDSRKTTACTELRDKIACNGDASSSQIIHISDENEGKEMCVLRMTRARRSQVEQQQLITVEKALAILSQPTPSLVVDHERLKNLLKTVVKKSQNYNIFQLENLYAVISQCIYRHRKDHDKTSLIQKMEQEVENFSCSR
How it was run: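 Bromosphere chemoproteomic assay. Measures competitive inhibition of binding of endogenous full-length ATAD2 from Hut-78 cells.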

[11] = target: Bromodomain-containing protein 1 (Homo sapiens, UniProt O95696); experiment: Inhibition of BRPF2 (unknown origin) by TR-FRET assay
Homo sapiens [12] = organism: Homo sapiens; experiment: Selectivity ratio, ratio of inhibition of TAF1 BD2 (unknown origin) to Displacement of biotinylated H4 peptide from ATAD2B bromodomain (unknown origin) by TR-FRET assay
CREB-binding protein = CREB-binding protein (Homo sapiens, UniProt Q92793); experiment: Inhibition of CREBBP (unknown origin) by TR-FRET assay
CREB-binding protein, sequence (Q92793 whole entry, the tested form may be a part): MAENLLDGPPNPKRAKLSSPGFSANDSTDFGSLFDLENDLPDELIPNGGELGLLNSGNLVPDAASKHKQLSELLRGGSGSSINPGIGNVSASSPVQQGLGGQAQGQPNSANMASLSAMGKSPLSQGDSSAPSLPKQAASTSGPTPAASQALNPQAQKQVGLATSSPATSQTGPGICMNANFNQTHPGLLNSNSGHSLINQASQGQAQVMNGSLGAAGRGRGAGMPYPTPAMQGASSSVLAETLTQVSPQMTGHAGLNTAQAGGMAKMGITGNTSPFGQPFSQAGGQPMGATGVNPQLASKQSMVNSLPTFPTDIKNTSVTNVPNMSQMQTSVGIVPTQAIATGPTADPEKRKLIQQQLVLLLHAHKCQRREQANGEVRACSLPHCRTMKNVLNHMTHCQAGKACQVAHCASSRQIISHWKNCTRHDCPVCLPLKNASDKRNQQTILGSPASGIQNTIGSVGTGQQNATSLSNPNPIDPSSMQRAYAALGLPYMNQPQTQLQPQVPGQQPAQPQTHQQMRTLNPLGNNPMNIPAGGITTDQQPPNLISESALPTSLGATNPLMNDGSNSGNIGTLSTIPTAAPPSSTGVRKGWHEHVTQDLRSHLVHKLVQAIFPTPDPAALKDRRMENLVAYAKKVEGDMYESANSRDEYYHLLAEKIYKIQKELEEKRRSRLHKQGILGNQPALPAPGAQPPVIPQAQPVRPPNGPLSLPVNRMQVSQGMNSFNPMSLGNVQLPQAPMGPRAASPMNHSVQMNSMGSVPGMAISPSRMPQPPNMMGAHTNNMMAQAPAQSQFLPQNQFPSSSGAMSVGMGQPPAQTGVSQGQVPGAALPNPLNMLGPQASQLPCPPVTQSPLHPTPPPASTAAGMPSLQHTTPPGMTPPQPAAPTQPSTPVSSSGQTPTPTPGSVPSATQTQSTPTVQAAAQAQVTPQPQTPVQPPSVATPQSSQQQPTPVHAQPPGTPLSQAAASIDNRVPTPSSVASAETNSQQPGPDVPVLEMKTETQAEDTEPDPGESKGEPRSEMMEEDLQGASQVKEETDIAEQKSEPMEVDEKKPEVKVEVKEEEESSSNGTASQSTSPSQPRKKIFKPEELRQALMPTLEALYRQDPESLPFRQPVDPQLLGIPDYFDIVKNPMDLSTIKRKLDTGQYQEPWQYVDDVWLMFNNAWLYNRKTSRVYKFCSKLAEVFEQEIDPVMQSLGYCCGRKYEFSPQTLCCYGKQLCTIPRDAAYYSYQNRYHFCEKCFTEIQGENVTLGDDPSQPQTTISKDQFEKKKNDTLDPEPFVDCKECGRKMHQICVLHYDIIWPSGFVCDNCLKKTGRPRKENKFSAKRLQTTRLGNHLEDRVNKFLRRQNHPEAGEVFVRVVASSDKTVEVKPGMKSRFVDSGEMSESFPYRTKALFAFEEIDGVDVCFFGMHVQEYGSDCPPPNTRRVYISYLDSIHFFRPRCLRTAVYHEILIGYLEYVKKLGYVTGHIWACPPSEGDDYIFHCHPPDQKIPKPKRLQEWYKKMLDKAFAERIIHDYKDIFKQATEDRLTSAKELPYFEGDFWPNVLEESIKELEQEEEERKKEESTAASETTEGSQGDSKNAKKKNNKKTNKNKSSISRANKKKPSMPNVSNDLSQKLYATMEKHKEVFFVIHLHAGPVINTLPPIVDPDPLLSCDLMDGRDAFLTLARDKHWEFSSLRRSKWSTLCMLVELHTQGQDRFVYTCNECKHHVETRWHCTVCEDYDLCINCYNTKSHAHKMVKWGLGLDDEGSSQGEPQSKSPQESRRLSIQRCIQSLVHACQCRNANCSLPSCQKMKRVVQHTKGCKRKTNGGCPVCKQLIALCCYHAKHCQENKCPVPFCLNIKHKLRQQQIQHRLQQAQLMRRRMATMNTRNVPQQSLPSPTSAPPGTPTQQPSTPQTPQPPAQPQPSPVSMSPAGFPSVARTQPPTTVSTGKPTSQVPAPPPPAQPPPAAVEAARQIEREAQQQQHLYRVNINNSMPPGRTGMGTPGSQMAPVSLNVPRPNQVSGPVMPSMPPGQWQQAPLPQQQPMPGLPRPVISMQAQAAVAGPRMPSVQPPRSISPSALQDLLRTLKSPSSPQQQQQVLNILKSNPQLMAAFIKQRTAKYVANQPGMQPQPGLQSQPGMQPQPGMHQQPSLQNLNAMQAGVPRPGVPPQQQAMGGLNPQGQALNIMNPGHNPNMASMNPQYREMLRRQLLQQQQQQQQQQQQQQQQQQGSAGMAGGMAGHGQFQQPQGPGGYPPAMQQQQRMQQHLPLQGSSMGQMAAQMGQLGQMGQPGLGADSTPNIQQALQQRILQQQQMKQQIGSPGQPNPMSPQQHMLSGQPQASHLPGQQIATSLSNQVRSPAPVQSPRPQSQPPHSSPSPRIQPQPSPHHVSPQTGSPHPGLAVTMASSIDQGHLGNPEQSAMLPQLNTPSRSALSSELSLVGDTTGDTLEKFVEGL

Homo sapiens [13] = organism: Homo sapiens; experiment: Selectivity ratio, ratio of inhibition of BRPF3 (unknown origin) to displacement of SGRG-K(Ac)-GG-K(Ac)-GLG-K(Ac)-GGAKRHRKV-biotin) from His6/FLAG-tagged TEV fused ATAD2 bromodomain (981 to 1121 residues) expressed in Escherichia coli BL21(DE3) cells
[14] = target: Bromodomain-containing protein 7 (Homo sapiens, UniProt Q9NPI1); experiment: Inhibition of BRD7 (unknown origin) by TR-FRET assay
Bromodomain-containing protein 7, sequence (Q9NPI1 whole entry): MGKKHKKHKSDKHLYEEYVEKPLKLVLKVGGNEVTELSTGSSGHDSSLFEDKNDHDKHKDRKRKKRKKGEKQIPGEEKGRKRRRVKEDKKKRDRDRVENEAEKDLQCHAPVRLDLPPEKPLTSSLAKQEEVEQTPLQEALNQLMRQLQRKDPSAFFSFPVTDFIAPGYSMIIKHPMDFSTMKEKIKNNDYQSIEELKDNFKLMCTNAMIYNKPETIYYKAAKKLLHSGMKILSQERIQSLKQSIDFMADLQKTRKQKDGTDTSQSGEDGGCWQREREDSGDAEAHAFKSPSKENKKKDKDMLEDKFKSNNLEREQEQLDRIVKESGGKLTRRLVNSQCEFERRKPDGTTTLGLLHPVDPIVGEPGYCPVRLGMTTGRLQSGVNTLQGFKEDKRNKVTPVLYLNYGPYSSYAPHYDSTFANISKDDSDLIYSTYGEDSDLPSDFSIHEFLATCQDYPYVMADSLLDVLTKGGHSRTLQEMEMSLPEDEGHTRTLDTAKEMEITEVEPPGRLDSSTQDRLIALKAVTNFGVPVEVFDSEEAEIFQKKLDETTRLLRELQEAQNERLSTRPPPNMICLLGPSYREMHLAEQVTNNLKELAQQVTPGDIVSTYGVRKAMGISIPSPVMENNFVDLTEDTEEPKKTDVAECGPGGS

Peregrin = Peregrin (Homo sapiens, UniProt P55201); experiment: Inhibition of BRPF1 (unknown origin) by TR-FRET assay
Peregrin, sequence (P55201 whole entry): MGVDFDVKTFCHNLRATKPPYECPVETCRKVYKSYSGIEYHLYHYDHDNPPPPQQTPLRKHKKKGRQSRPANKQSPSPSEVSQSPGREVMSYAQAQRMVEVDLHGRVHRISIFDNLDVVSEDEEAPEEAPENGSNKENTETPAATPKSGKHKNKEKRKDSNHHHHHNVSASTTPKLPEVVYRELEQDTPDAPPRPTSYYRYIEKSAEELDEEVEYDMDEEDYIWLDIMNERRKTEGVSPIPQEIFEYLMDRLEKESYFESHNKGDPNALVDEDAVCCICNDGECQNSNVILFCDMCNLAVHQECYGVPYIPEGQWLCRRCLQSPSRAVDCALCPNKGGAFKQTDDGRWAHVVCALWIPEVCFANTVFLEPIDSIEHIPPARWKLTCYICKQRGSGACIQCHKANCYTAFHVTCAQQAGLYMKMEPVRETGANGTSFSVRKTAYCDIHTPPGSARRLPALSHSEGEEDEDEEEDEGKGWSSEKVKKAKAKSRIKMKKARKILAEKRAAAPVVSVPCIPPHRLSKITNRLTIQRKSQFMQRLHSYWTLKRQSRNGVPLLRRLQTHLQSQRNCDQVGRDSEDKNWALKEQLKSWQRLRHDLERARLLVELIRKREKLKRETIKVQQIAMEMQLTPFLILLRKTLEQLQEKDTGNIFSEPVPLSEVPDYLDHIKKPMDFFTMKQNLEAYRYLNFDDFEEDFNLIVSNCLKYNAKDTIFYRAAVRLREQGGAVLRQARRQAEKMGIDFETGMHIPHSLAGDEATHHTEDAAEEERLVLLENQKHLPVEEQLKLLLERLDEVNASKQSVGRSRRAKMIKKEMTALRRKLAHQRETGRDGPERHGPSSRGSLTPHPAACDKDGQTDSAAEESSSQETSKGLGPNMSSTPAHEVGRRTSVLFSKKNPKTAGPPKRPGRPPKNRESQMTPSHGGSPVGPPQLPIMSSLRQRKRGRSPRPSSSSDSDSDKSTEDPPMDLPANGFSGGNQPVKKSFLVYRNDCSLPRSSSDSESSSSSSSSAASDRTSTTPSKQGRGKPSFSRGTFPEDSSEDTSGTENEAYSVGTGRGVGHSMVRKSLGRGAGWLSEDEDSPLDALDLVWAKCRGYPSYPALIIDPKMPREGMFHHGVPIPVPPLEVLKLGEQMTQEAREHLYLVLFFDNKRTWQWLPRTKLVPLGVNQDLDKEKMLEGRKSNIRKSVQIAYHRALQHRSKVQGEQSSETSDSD

[15] = target: Transcription initiation factor TFIID subunit 1 (Homo sapiens, UniProt P21675); experiment: Inhibition of TAF1 BD2 (unknown origin) by TR-FRET assay

- Selectivity ratio (Homo sapiens [1]): > 10
- IC50 [2]: 2.51 µM
- IC50 [3]: 31.6 µM
- Selectivity ratio (Homo sapiens [4]): > 10
- Selectivity ratio (Homo sapiens [5]): 60
- IC50 [6]: 15.8 µM
- IC50 [7]: 0.501 µM
- IC50 [8]: > 50.1 µM
- IC50 [10]: 3.98 µM
- IC50 [11]: 12.6 µM
- Selectivity ratio (Homo sapiens [12]): > 10
- IC50 (CREB-binding protein): > 100 µM
- IC50 [14]: 63.1 µM
- IC50 (Peregrin): > 100 µM
- IC50 [15]: 3.98 µM
Structure (SMILES): CC1(C2CC2)NC(=O)N(CC(=O)Nc2ccc(Br)c(S(=O)(=O)N3CCCCC3)c2)C1=O (racemic)
- Selectivity ratio (Homo sapiens [9]): > 10
- Selectivity ratio (Homo sapiens [13]): > 10
